These results are taken from PubChem BioAssay.

The structures appear in SMILES notation. A number with no mark means an inactive call. Records with an inconclusive call do not appear. The source made the active and inactive calls.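 The calls were made as follows, unless noted: active = inhibition over a set limit, the all-compound mean plus 3 SD, in both replicate runs; inconclusive = over that limit in just one replicate run; inactive = at or under that limit in both runs.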

A short description of experiment [1]: S. cerevisiae growth inhibition in permissive medium (OD615), pilot counter-assay for S. cerevisiae lifespan shortening project, permissive growth control (AID 705;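 active = growth inhibition above 25% in both replicates, a cutoff set 3 SD above the mean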). The conditions noted are these: OD615, 24 h, at 10 µM, active compounds read high. A digest of the protocol: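 System: engineered DeaD yeast; Medium: permissive raffinose/galactose medium; Compound dosing: 10 µM single dose, 0.25% DMSO; Incubation: 4 h cell pre-growth, 24 h exposure at 30 °C; Technique: OD at 615 nm; Evaluation: growth inhibition from lowered OD615 after 24 h.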

Experiment [2] in a line: S. cerevisiae growth inhibition in restrictive medium, OD615, pilot screen, restrictive growth control, yeast lifespan reduction project (AID 706;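 active = growth inhibition above a set limit, 3 SD over mean compound inhibition, in both replicates, cut at about 43% in these data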;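 also: modified DeaD lifespan yeast strain shifted to restrictive glucose medium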). The conditions noted are these: OD615, 48 h, at 10 µM, active compounds read high. The gist of the method:
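Material: modified S. cerevisiae; buffer or medium: CSMM-D glucose medium; doses: one concentration, 10 µM final, 0.25% DMSO; incubation: 48 h compound exposure at 30 °C; detection: optical density at 615 nm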

A short description of experiment [3]: doxorubicin toxicity protection in MRP-1 cells – H69AR cells, CellTiter-Glo, duplicate, MRP-1 activator project, pilot screen (AID 807;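 active = viability increase at or above a cutoff of the median across tested compounds plus 3 SD, cut at about 8.5% in these data, passing the limit was not always enough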;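 also: compound pretreatment 18-22 h then 72 h combined with doxorubicin; 0% = doxorubicin alone and 100% = vehicle without doxorubicin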). The settings on record: H69AR viability with doxorubicin, CellTiter-Glo luminescence; at 10 µM; active compounds read high.
The nature of experiment [4]: viability of HCT116 without oncogenic beta-catenin – human colon tumor cells, pilot screen (AID 823;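 active = cell viability at or below a set limit in both duplicate runs, the limit being the all-compound median minus 4 SD, cut at about 23% in these data, passing the limit was not always enough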;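 also: 0% = wells killed by 20 µM Hyamine and 100% = untreated DMSO cell wells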). The settings on record: HCT116 beta-catenin knockout viability, CellTiter-Glo, 60 h; at 10 µM; active compounds read low. In general terms: Cellular ATP, detected with luciferase, serves as a proxy for viable cell number.
A short description of experiment [5]: viability of PTEN-null HCT116 cells – cell-based, HCT116 clonal line, CellTiter-Glo, pilot screen (AID 824;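 active = viability at or below 27.92% in each of two runs, the all-compound median minus 4 SD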;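 also: 0% = 20 µM Hyamine control and 100% = vehicle cell control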). The conditions noted are these: HCT116 PTEN-deleted viability, 60 h, at 10 µM, active compounds read low.
The nature of experiment [6]: RAM pathway blockade in budding yeast – dse1pr::URA3 reporter, 5-FOA selection, pilot screen (AID 869).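 Also: 0% = DMSO wells with no growth and 100% = 10 µM 1-NA-PP1 with full growth; RAM network block rescues cells from 5-FOA so hits raise OD615 growth.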 The conditions noted are these: S. cerevisiae dse1pr::URA3 5-FOA growth, OD615, 2 d; at 10 µM; active compounds read high; strain carries analog-sensitive mutant Cbk1 kinase.
A short description of experiment [7]: RAM signaling pathway blockade in yeast – S. cerevisiae, Pdr1DBD-CYC8 efflux-inhibited sensitized strain, primary screen (AID 1298;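 active = RAM network inhibition above 8.4% in each of two replicates, 3 SD over the compound average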;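 also: 0% = DMSO untreated cells without growth and 100% = 10 µM 1-NA-PP1 full growth; higher means more yeast growth rescued from 5-FOA killing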). The settings on record: S. cerevisiae cbk1-as DSE1-URA3 strain, 5-FOA growth OD615, 2 d; at 50 µM; active compounds read high.

As a reminder, the viability is a read-out of living cells in per cent, often relative to untreated cells. In general, inhibition refers to the share of the control response that was lost under treatment. Regarding `Cc1nc2ccccc2c2oc(C(=O)NCc3ccc4c(c3)OCO4)cc12`, the figures for the growth inhibition in experiment [1] and in experiment [2] were -5.28% and -8.97%, respectively. Further, the viability increase in experiment [3] was -0.55%. The viability in experiment [4] was 70.8%; in experiment [5], 80.8%. In experiment [6], the inhibition is 1.01%. Moreover, the RAM network inhibition in experiment [7] is 5.03%.

Turning to `Cc1cccc(N=C(N2CCOCC2)P(=O)(N2CCOCC2)N2CCOCC2)c1`, the growth inhibition was -24.7% in experiment [1] and -23.4% in experiment [2]. For the same compound, the viability increase in experiment [3] was -0.69%. The viability is 98.1% in experiment [4] and 92.6% in experiment [5]. For the same compound, in experiment [6], the inhibition is 3.29%. In addition, the RAM network inhibition in experiment [7] is 5.26%.

With `CCc1ccc(C2CC(=O)NC(SCC(=O)OC(C)C)=C2C#N)cc1` (stereo unspecified), the growth inhibition was -13.8% in experiment [1] and -4.45% in experiment [2]. Further, in experiment [3], the viability increase was 0.08%. Also, the figures for the viability in experiment [4] and in experiment [5] were 78.9% and 79.5%, respectively. Besides, the inhibition in experiment [6] is 1.15%. Moreover, the RAM network inhibition in experiment [7] is 2.6%.

For the compound `Cc1ccc(S(=O)(=O)Cc2ccc(C(=O)N3CCN(c4ccc(F)cc4)CC3)o2)cc1`, the figures for the growth inhibition in experiment [1] and in experiment [2] were -9.22% and -15.2%, respectively. Besides, the viability increase in experiment [3] was -6.28%. Also, the viability was 33% in experiment [4] and 23.3% (active) in experiment [5]. Further, the inhibition in experiment [6] was 0.575%. For the same compound, the RAM network inhibition in experiment [7] is 4.81%.

With `CC(Oc1ccc(Cl)cc1Cl)C(=O)Nc1ccncc1` (stereo unspecified), the growth inhibition in experiment [1] was -13.3%; in experiment [2] it was -9.66%. Further, the viability increase in experiment [3] was -6.03%. For the same compound, the viability in experiment [4] is 54.9%; in experiment [5] it was 54.2%. Besides, the inhibition in experiment [6] was 1.19%. Moreover, the RAM network inhibition in experiment [7] was 2.04%.

Consider `COc1cccc(C2CC(c3ccccc3)Nc3nc(N)nn32)c1` (stereo unspecified), for which the growth inhibition is -2.81% in experiment [1] and 7.94% in experiment [2]. The viability increase in experiment [3] was 0.44%. For the same compound, the viability in experiment [4] is 94.9%; in experiment [5] it was 93.5%. Also, the inhibition in experiment [6] was 1.83%. In addition, the RAM network inhibition in experiment [7] is 3.16%.

Turning to `Cc1cc(NC(=O)COC(=O)c2ccc(F)c(S(=O)(=O)N3CCOCC3)c2)no1`, the results for the growth inhibition in experiment [1] and in experiment [2] were -13.5% and -21.9%, respectively. The viability increase in experiment [3] was -1.16%. In addition, the viability is 103% in experiment [4] and 96.8% in experiment [5]. Moreover, the inhibition in experiment [6] is 1.03%. In addition, the RAM network inhibition in experiment [7] was 3.16%.

For `O=C(NC1CCCC1)c1ccc(CS(=O)(=O)c2ccc(Br)cc2)o1`, the values for the growth inhibition in experiment [1] and in experiment [2] were -3.78% and -9.12%, respectively. Besides, in experiment [3], the viability increase was -0.83%. For the same compound, the viability in experiment [4] was 102%; in experiment [5], 93.9%. The inhibition in experiment [6] is 3.01%. The RAM network inhibition in experiment [7] was 1.03%.

For the compound `O=C(NCc1ccc2c(c1)OCO2)c1cc2c(s1)CSC2`, the growth inhibition is -4.81% in experiment [1] and 3.8% in experiment [2]. Moreover, in experiment [3], the viability increase was -1.75%. Besides, the viability in experiment [4] was 99.2%; in experiment [5], 95.5%. The inhibition in experiment [6] was 1.75%. Also, the RAM network inhibition in experiment [7] was 0.94%.

For the compound `O=C(O)CC1C(=O)NCCN1CCCc1ccccc1` (stereo unspecified), the results for the growth inhibition in experiment [1] and in experiment [2] were -11.4% and -8.64%, respectively. The viability increase in experiment [3] is -0.23%. Moreover, the results for the viability in experiment [4] and in experiment [5] were 97.8% and 97.9%, respectively. For the same compound, the inhibition in experiment [6] is 0.455%. The RAM network inhibition in experiment [7] is -1.48%.

In the case of `COc1ccccc1-c1nnc(NC(=O)c2ccccc2F)o1`, the growth inhibition in experiment [1] is -16.6%; in experiment [2] it was -17.1%. In addition, the viability increase in experiment [3] was -5.55%. For the same compound, the viability in experiment [4] was 88.3%; in experiment [5] it was 89.7%. Moreover, the inhibition in experiment [6] is 1.22%. Besides, the RAM network inhibition in experiment [7] is 0.16%.

With `COc1ccc(NC(=O)C2CCN(S(=O)(=O)c3ccc(C)cc3)CC2)cc1OC`, the growth inhibition was 4.97% in experiment [1] and 1.39% in experiment [2]. The viability increase in experiment [3] is -3.08%. Also, the viability in experiment [4] was 97.1%; in experiment [5], 101%. The inhibition in experiment [6] is 2.25%. Further, the RAM network inhibition in experiment [7] was 4.75%.

Turning to `O=C1CCCCC(=O)N(c2ccccc2)c2ccccc21`, the growth inhibition in experiment [1] was -9.64%; in experiment [2], -15%. In addition, the viability increase in experiment [3] was -3.3%. Also, the values for the viability in experiment [4] and in experiment [5] were 95.9% and 95.6%, respectively. In addition, the inhibition in experiment [6] was 1.74%. For the same compound, the RAM network inhibition in experiment [7] is 5.34%.

Turning to `COCCNC(=O)Cn1cnc2sc(C)c(S(=O)(=O)N3CCC(C)CC3)c2c1=O`, the values for the growth inhibition in experiment [1] and in experiment [2] were -5.23% and -3.64%, respectively. Also, the viability increase in experiment [3] was 0.05%. Moreover, the viability in experiment [4] and in experiment [5] was 100% throughout. The inhibition in experiment [6] is 1.68%. Further, the RAM network inhibition in experiment [7] is 5.34%.

Take `Cc1csc(=N)n1-c1ccc(Cl)cc1`: the growth inhibition was -6.4% in experiment [1] and -7.49% in experiment [2]. In experiment [3], the viability increase was 0.86%. Also, the viability in experiment [4] is 82.5%; in experiment [5], 80.7%. For the same compound, in experiment [6], the inhibition is 1.35%. Moreover, in experiment [7], the RAM network inhibition was 9.58%.

Turning to `Cc1cccc(NC(=O)C2CCN(S(=O)(=O)c3cccc4cccnc34)CC2)c1`, the growth inhibition in experiment [1] was 3.19%; in experiment [2], 11.8%. The viability increase in experiment [3] is -1.52%. Also, the values for the viability in experiment [4] and in experiment [5] were 88.2% and 81.8%, respectively. In addition, in experiment [6], the inhibition was 3.88%. Further, in experiment [7], the RAM network inhibition was 2.49%.

Take `O=C(Nc1nc(-c2cccs2)cs1)c1ccc(S(=O)(=O)N2CCCCC2)cc1`: the growth inhibition in experiment [1] was 0.945%; in experiment [2], -2.17%. Also, the viability increase in experiment [3] was -3.02%. The values for the viability in experiment [4] and in experiment [5] were 71.7% and 61.8%, respectively. Also, the inhibition in experiment [6] is 1.4%. Also, the RAM network inhibition in experiment [7] was 4.06%.

Turning to `O=C(c1ccccn1)N(CC1CCCO1)C1(C(=O)NC2CCCCC2)CCCCC1` (stereo unspecified), the values for the growth inhibition in experiment [1] and in experiment [2] were -4.99% and -10.3%, respectively. The viability increase in experiment [3] is -0.31%. Also, the viability in experiment [4] is 85.5%; in experiment [5] it was 92.3%. The inhibition in experiment [6] was 1.69%. Further, in experiment [7], the RAM network inhibition is -0.32%.
